These results are taken from publication PMC9444042 (Neurotoxicology, 2021).

For series [1], the system named is GFP-labeled iPSC-derived human neurons. The class given is cell-based.
The test system of series [2] is LUHMES. The conditions noted are these: NeuriTox test, IC50 (viability/neurite area) ratio ≥4; ref Delp et al., 2018; cited from earlier work.
The test system of series [3] is iPSC-derived human spinal motor neurons. Format: cell-based.
Series [4] has as its system iPSC-derived human cortical glutamatergic neurons. Format: cell-based.
Series [5] relates to PeriTox test cells. The note with it: IC50 (viability/neurite area) ratio ≥3, ref Delp et al., 2018; cited from earlier work.
Series [6] relates to iPSC-derived human spinal motor neurons. Description: Cell viability / cytotoxicity. The class given is cell-based. The gist of the method:
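GFP-expressing iPSC-derived motor neurons were seeded at 800 cells/well on PDL-coated 1536-well plates and grown 40 h at 37 °C. Test compound was then added at 11 concentrations (1.56 nM–92 μM, 1:3) and exposed 24 and 48 h. Cells were counted as number of objects from GFP high-content images (488/530 nm, 20×, four fields/well). Values were normalized to 46 μM rotenone (−100%) and 0.46% DMSO (0%), in triplicate.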

Where [7] appears, read: cortical and/or motor neurons, not specified, 24 or 48 hours, up to 92 μM.
The mark [8] stands for this setting: motor neurons, active at either 24 or 48 hours, 1.56 nM to 92 μM.
[9] abbreviates: cortical neurons, active at either 24 or 48 hours, 1.56 nM to 92 μM.
The mark [10] stands for this setting: cortical neurons, 24 hours of treatment.
Where [11] appears, read: cortical neurons, 48 hours of treatment.

Entries after “also recorded” stand apart in the source; their conditions may differ. Read-outs that look alike come from different tables or passages of the source.

Take `CN(C)c1ccc(C(=N)c2ccc(N(C)C)cc2)cc1.Cl` [auramine O]: in series [1] (setting [7]), the “neurite outgrowth inhibition in this study (activity call)” value was “inhibit neurite outgrowth”.

Turning to `CC/C(=C(/CC)c1ccc(O)cc1)c1ccc(O)cc1` [Diethylstilbestrol], the “selective effect on neurite outgrowth” value in series [2] was “selective effects”.

For the molecule `Cn1c(=O)c2c(ncn2C)n(C)c1=O` [caffeine], the figures for the “neurite outgrowth inhibition (activity call)” value in series [3] and in series [4] were “inhibited; also recorded: affected” and “only affected neurite outgrowth in motor neurons”, respectively. Besides, in series [1] (setting [7]), the “neurite outgrowth inhibition in this study (activity call)” value was “inhibit neurite outgrowth”.

With `CC(C)[C@@H]1NC(=O)[C@H](C)OC(=O)[C@@H](C(C)C)NC(=O)[C@@H](C(C)C)OC(=O)[C@H](C(C)C)NC(=O)[C@H](C)OC(=O)[C@@H](C(C)C)NC(=O)[C@@H](C(C)C)OC(=O)[C@H](C(C)C)NC(=O)[C@H](C)OC(=O)[C@@H](C(C)C)NC(=O)[C@@H](C(C)C)OC1=O` [Valinomycin], the “selective effect on neurite outgrowth” value in series [5] and in series [2] was “selective effects” in each case. For the same molecule, the “selective effect on neurite outgrowth in this study” value in series [1] (neuron type not specified) is reported as “selective effects”.

Turning to `COc1cc2c(c(OC)c1OC)-c1ccc(OC)c(=O)cc1[C@@H](NC(C)=O)CC2` [Colchicine], the “neurite outgrowth inhibition (activity call)” value in series [3] (setting [8]) and in series [4] (setting [9]) was “inhibited” throughout.

On to `Brc1ccc(Oc2ccc(Br)cc2Br)c(Br)c1` [2,2′,4,4′-tetrabromodiphenyl ether], for which the “neurite outgrowth inhibition (activity call)” value is recorded as “affected” in series [3] (setting [8]); “inhibited” in series [3] (motor neurons, active at either 24 or 48 hours, 1.56 nM to 92 μM, listed as 2,2’,4,4’-tetrabromodiphenyl ether); “only affected neurite outgrowth in motor neurons” in series [4] (setting [9]).

As to `CC(C)(C)C(O)(CCc1ccc(Cl)cc1)Cn1cncn1` (stereo not drawn) [tebuconazole], the “neurite outgrowth inhibition (activity call)” value in series [4] (setting [10]) was “not active”; in series [4] (setting [11]), “active; also recorded: inhibitory effects”.

`CC1(C)[C@H](C(=O)O[C@H](C#N)c2cccc(Oc3ccccc3)c2)[C@@H]1C=C(Br)Br` [deltamethrin]: the “neurite outgrowth inhibition (activity call)” value is reported as “not active” in series [4] (setting [10]) and “active; also recorded: inhibitory effects” in series [4] (setting [11]).

Consider `C=C(C)[C@H]1Cc2c(ccc3c2O[C@@H]2COc4cc(OC)c(OC)cc4[C@@H]2C3=O)O1` [rotenone], for which the “neurite outgrowth inhibition (activity call)” value in series [3] (setting [8]) and in series [4] (setting [9]) was “inhibited neurite outgrowth in a concentration dependent manner” throughout. The “selective effect on neurite outgrowth” value in series [2] was “selective effects”.

For the molecule `CC(=O)[O-].CC(=O)[O-].O.O.O.[Pb+2]` [lead (II) acetate trihydrate], the “neurite outgrowth inhibition in this study (activity call)” value in series [1] (setting [7]) is “inhibit neurite outgrowth”.

For `Oc1ccc(C(c2ccc(O)cc2)(C(F)(F)F)C(F)(F)F)cc1` [bisphenol AF], the “neurite outgrowth inhibition (activity call)” value in series [4] (setting [9]) is on record as “inhibitory effects; also recorded: inhibited”. For the same molecule, the “neurite outgrowth inhibition in this study (activity call)” value in series [1] (setting [7]) is listed as “inhibit neurite outgrowth”.

Take `CCCCC(CC)COP(=O)(Oc1ccccc1)Oc1ccccc1` (stereo not drawn) [ethylhexyl diphenyl phosphate, 2-ethylhexyl diphenyl phosphate]: the “neurite outgrowth inhibition (activity call)” value in series [4] (setting [10]) was “active”.

Take `CC(C)(c1cc(Br)c(O)c(Br)c1)c1cc(Br)c(O)c(Br)c1` [3,3’,5,5’-tetrabromobisphenol A]: in series [4] (setting [9]), the “neurite outgrowth inhibition (activity call)” value is listed as “inhibited”.

Take `CCCCC(CC)COC(=O)c1cc(Br)c(Br)c(Br)c1Br` (stereo not drawn) [2-ethylhexyl-2,3,4,5-tetrabromobenzoate]: the “neurite outgrowth inhibition in this study (activity call)” value in series [1] (setting [7]) is given as “inhibit neurite outgrowth”.

Turning to `CCCCCC` [N-hexane, n-hexane], the “neurite outgrowth inhibition in this study (activity call)” value in series [1] is “not have been active”.

As for `c1ccc2cc3ccccc3cc2c1` [anthracene], the “neurite outgrowth inhibition (activity call)” value in series [3] (setting [8]) is on record as “affected”; in series [4] (setting [9]), “only affected neurite outgrowth in motor neurons”.

In the case of `[CH3][Hg][Cl]` [methyl mercuric (II) chloride], the “neurite outgrowth inhibition (activity call)” value in series [3] (setting [8]) and in series [4] (setting [9]) was “inhibited” each time.

Turning to `c1ccc2c(c1)-c1cccc3c1c-2cc1ccccc13` [benzo (b) fluoranthene], in series [4], the “neurite outgrowth inhibition (activity call)” value is given as “active”.

`CC(C)(c1ccc(O)cc1)c1ccc(O)cc1` [bisphenol A]: the results for the “neurite outgrowth inhibition (activity call)” value in series [4] (setting [10]) and in series [4] (setting [11]) were “not active” and “active; also recorded: inhibitory effects”, respectively.

In the case of `O=C1O[C@H]([C@@H](O)CO)C(O)=C1O` [L-ascorbic acid], the cytotoxicity result in series [6] is “cytotoxic”. Moreover, in series [1] (setting [7]), the “neurite outgrowth inhibition in this study (activity call)” value was “inhibitor of neurite outgrowth”.

Consider `CCOP(=S)(OCC)Oc1ccc([N+](=O)[O-])cc1` [parathion], for which the “neurite outgrowth inhibition (activity call)” value in series [4] (setting [9]) is “inhibitory effects; also recorded: inhibited”.

Turning to `C[C@]12CC[C@@H]3c4ccc(O)cc4CC[C@H]3[C@@H]1CC[C@@H]2O` [estradiol], the “neurite outgrowth inhibition in this study (activity call)” value in series [1] (setting [7]) was “inhibit neurite outgrowth”.

For the molecule `CCC1(c2ccccc2)C(=O)NC(=O)NC1=O` [phenobarbital], in series [1] (setting [7]), the “neurite outgrowth inhibition in this study (activity call)” value is recorded as “not be active”.
